Experimental data: ChEMBL document CHEMBL1139291, “Syntheses and opioid receptor binding properties of carboxamido-substituted opioids” (Bioorg Med Chem Lett, 2009)

Legend:
[1] = target: Mu-type opioid receptor (Cavia porcellus, UniProt P97266); assay: Displacement of [3H]DAMGO form mu opioid receptor in guinea pig brain
[2] = Displacement of [3H]Naltrindole form delta opioid receptor in guinea pig brain; design: species or system Cavia porcellus
Procedure, shortened: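 Guinea pig brain membrane protein incubated with 12 concentrations of compound and 0.2 nM [3H]naltrindole in 50 mM Tris–HCl, pH 7.5, with 10 mM MgCl2 and 0.5 mM PMSF, for 3 h at 25 °C. Samples filtered onto polyethyleneimine-soaked glass fiber filters, washed, and counted by scintillation. IC50 came from log-probit fit, and Ki = IC50/(1 + [radioligand]/Kd).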

[3] = target: Delta-type opioid receptor (Homo sapiens, UniProt P41143); assay: Displacement of [3H]Naltrindole form human delta opioid receptor expressed in CHO cells; type: cell-based
Procedure, shortened: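 Membranes from CHO cells stably expressing the human receptor incubated with 12 concentrations of compound and 0.2 nM [3H]naltrindole in 50 mM Tris–HCl, pH 7.5, with 10 mM MgCl2 and 0.5 mM PMSF, for 3 h at 25 °C. Filters were soaked in 0.1% PEI before filtration and scintillation counting. IC50 came from log-probit fit, and Ki = IC50/(1 + [radioligand]/Kd).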

[4] = target: T1, Kappa-type opioid receptor (Homo sapiens, UniProt P41145); assay: Displacement of [3H]U69593 form human kappa opioid receptor expressed in CHO cells; type: cell-based
[5] = target: T2, Mu-type opioid receptor (Homo sapiens, UniProt P35372); assay: Activity at human cloned mu opioid receptor expressed in CHO cells by [35S]GTPgammaS binding assay; type: functional, cell-based
[6] = target: T1, Kappa-type opioid receptor; assay: Activity at human cloned kappa opioid receptor expressed in CHO cells by [35S]GTPgammaS binding assay; type: functional, cell-based
[7] = target: T2, Mu-type opioid receptor; assay: Activity at human cloned mu opioid receptor expressed in CHO cells assessed as inhibition of DAMGO-induced [35S]GTPgammaS binding; type: functional, cell-based
[8] = target: Kappa-type opioid receptor (Cavia porcellus, UniProt P41144); assay: Displacement of [3H]U69593 form kappa opioid receptor in guinea pig brain
[9] = system: CHO; assay: Ratio of Ki for human delta opioid receptor to Ki for human kappa opioid receptor expressed in CHO cells; type: cell-based
[10] = system: CHO; assay: Ratio of Ki for human mu opioid receptor to Ki for human kappa opioid receptor expressed in CHO cells; type: cell-based
[11] = target: T2, Mu-type opioid receptor; assay: Displacement of [3H]DAMGO form human mu opioid receptor expressed in CHO cells; type: cell-based
[12] = species on record: Cavia porcellus; assay: Ratio of Ki for delta opioid receptor to Ki for kappa opioid receptor in guinea pig brain
[13] = target: T1, Kappa-type opioid receptor; assay: Activity at human cloned kappa opioid receptor expressed in CHO cells assessed as inhibition of U50488-induced [35S]GTPgammaS binding; type: functional, cell-based

Sequence of Mu-type opioid receptor (Cavia porcellus, UniProt P97266) (P97266 whole entry): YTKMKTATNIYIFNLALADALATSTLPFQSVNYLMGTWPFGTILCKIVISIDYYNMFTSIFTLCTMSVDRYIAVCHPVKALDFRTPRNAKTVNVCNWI
T2 sequence (P35372 whole entry): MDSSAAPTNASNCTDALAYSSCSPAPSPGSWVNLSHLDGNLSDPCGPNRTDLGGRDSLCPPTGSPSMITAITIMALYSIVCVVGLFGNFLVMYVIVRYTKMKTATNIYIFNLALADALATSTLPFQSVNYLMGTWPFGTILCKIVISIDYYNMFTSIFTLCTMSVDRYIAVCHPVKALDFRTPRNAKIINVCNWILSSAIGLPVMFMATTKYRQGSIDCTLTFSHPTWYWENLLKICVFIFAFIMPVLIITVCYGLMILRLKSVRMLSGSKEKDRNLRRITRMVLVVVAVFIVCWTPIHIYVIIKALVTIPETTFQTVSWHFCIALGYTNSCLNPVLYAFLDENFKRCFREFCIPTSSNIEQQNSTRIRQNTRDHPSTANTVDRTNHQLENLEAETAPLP
Sequence of Kappa-type opioid receptor (Cavia porcellus, UniProt P41144) (P41144 whole entry): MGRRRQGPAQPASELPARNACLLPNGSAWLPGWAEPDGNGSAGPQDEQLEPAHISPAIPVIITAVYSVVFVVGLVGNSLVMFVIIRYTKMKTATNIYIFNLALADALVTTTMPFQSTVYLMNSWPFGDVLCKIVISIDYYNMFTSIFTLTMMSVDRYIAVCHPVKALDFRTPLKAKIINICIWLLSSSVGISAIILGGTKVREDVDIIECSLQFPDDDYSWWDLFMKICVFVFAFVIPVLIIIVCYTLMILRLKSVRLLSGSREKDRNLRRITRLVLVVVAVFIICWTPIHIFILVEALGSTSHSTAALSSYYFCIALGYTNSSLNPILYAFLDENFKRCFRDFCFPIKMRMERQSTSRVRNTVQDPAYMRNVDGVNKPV
T1 sequence (P41145 whole entry): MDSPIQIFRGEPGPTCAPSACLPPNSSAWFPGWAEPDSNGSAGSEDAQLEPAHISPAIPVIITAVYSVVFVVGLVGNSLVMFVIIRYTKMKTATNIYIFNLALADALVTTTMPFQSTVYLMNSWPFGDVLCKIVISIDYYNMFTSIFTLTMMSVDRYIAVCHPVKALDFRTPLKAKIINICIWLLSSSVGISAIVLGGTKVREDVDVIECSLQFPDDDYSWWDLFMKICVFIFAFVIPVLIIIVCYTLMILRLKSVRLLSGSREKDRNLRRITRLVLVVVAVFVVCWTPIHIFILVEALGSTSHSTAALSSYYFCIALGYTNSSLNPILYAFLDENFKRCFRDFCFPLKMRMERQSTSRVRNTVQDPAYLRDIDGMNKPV
Sequence of Delta-type opioid receptor (P41143 whole entry): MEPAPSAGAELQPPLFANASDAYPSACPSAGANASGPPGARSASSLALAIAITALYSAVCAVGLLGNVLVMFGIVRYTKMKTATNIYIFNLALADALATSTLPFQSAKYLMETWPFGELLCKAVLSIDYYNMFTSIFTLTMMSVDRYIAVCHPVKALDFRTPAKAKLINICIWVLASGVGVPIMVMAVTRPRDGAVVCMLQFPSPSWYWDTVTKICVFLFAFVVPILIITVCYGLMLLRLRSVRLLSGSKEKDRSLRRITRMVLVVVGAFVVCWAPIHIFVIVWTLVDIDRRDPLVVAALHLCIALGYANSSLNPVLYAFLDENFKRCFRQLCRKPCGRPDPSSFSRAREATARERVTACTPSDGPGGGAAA

Row | Compound | Ki [2] | Ki [3] | Ki [4] | EC50 [6] | Ratio Ki [9] | Ratio Ki [10] | Ki [11] | also measured
1 | CCC12CCN(CC3CC3)C(C(=O)c3ccc(O)cc31)C2C (stereo not drawn) | 3.4 nM |  |  |  |  |  |  | Ki [1]: 0.78 nM
2 | CC(C)=CCN1CC[C@@]2(C)c3cc(C(N)=O)ccc3C[C@@H]1[C@@H]2C (relative stereo) |  | 220 nM | 5.6 nM |  |  |  |  | 
3 | C[C@H]1[C@H]2C(=O)c3ccc(O)cc3[C@]1(C)CCN2CC1CC1 [KETAZOCINE] | 20 nM |  |  | 3.3 nM |  |  |  | EC50 [5]: 21 nM; IC50 [7]: 130 nM; Ki [8]: 1 nM
4 | NC(=O)c1ccc2c3c1O[C@H]1C4NC5C(C[C@@]6(O)[C@H]7Cc8ccc(C(N)=O)c9c8[C@@]6(CCN7CC6CC6)[C@H]5O9)C4C[C@@]4(O)[C@@H](C2)N(CC2CC2)CC[C@]314 (stereo partly drawn) |  | 1000 nM | 21 nM |  | 50 | 19 | 400 nM | 
5 | NC(=O)c1ccc2c(c1)[C@@]13CCCC[C@@]1(O)[C@@H](C2)N(CC1CCC1)CC3 |  | 14 nM | 0.39 nM | 3.8 nM | 40 | 0.38 | 0.15 nM | IC50 [7]: 30 nM
6 | C[C@@H]1[C@@H]2Cc3ccc(C(N)=O)cc3[C@@]1(C)CCN2C[C@H]1CCCO1 | 34 nM |  |  | 170 nM |  |  |  | Ki [8]: 2.8 nM; Ki [1]: 2.9 nM
7 | CN1CC[C@]23c4c5ccc(C(N)=O)c4O[C@H]2[C@@H](O)C=C[C@H]3[C@H]1C5 | 1900 nM |  |  |  |  |  |  | Ratio Ki [12]: 1; Ki [8]: 2000 nM; Ki [1]: 34 nM
8 | C=C1CC[C@@]2(O)[C@H]3Cc4ccc(C(N)=O)c5c4[C@@]2(CCN3CC2CC2)[C@H]1O5 |  | 67 nM | 2.1 nM |  | 32 | 1 | 2.6 nM | 
9 | C=CCN1CC[C@]23c4c5ccc(O)c4O[C@H]2[C@@H](O)C=C[C@H]3[C@H]1C5 [NALORPHINE] |  | 120 nM | 0.38 nM |  | 320 | 0.5 | 0.19 nM | 
10 | CC(C)=CCN1CC[C@@]2(C)c3cc(O)ccc3C[C@@H]1[C@@H]2C (relative stereo) |  | 180 nM | 3 nM |  |  |  |  | 
11 | CC1C2Cc3ccc(C(N)=O)cc3C1(C)CCN2CCc1ccccc1 (stereo not drawn) |  | 1.2 nM | 0.55 nM | 4.4 nM | 2 | 0.03 | 0.015 nM | EC50 [5]: 5.3 nM; IC50 [13]: 640 nM
12 | NC(=O)c1ccc2c3c1O[C@H]1[C@H](O)CC[C@@]4(O)[C@@H](C2)N(CC2CC2)CC[C@]314 |  | > 10000 nM | 30 nM |  |  | 0.08 | 2.5 nM | 
13 | CN(C)C[C@H]1CCCC[C@]1(O)c1cccc(C(N)=O)c1 (relative stereo) |  | 2400 nM | 350 nM |  | 7 | 0.03 | 9.5 nM | 
14 | CC1C2C(=O)c3ccc(C(N)=O)cc3C1(C)CCN2CC1CC1 (stereo not drawn) | 20 nM |  |  | 9.6 nM |  |  |  | Ki [1]: 1.4 nM
15 | CN(C)C[C@H]1CCCC[C@]1(O)c1cccc(O)c1 (relative stereo) [O-DESMETHYL TRAMADOL] |  | 2900 nM | 450 nM |  |  |  |  | 
16 | NC(=O)c1ccc2c3c1O[C@H]1C(=O)CC[C@@]4(O)[C@@H](C2)N(CC2CC2)CC[C@]314 |  |  | 0.36 nM |  | 50 | 0.065 |  | 
17 | CC1C2Cc3ccc(C(N)=O)cc3C1(C)CCN2CC1CC1 (stereo not drawn) |  | 5.2 nM |  |  |  |  |  | 
18 | C[C@H]1C2Cc3ccc(O)cc3[C@@]1(C)CCN2CCc1ccccc1 |  | 5 nM | 2 nM | 8.1 nM | 2.5 | 0.1 | 0.2 nM | EC50 [5]: 27 nM
19 | C[C@@H]1[C@@H]2Cc3ccc(O)cc3[C@@]1(C)CCN2C[C@H]1CCCO1 | 67 nM |  |  | 41 nM |  |  |  | Ratio Ki [12]: 45; Ki [8]: 1.5 nM; Ki [1]: 4 nM
20 | CC1C2Cc3ccc(C(N)=O)cc3C1(C)CCN2C (stereo not drawn) |  | 320 nM | 19 nM |  | 17 | 0.08 | 1.6 nM | EC50 [5]: 24 nM; IC50 [7]: 25 nM
21 | COc1cccc(C2(O)CCCCC2CN(C)C)c1 (stereo not drawn) [TRAMADOL] |  | 9.4 nM | 14 nM |  |  |  |  | 
22 | CC1C2Cc3ccc(O)cc3[C@@]1(C)CCN2C[C@@H]1CCCO1 (single isomer, unassigned) | 3.6 nM |  |  | 1 nM |  |  |  | EC50 [5]: 2.7 nM; IC50 [7]: 17 nM; Ratio Ki [12]: 40; Ki [8]: 0.09 nM; Ki [1]: 0.19 nM
23 | NC(=O)c1ccc2c3c1O[C@H]1[C@@H](O)CC[C@@]4(O)[C@@H](C2)N(CC2CC2)CC[C@]314 |  | > 10000 nM | 100 nM |  |  | 0.07 | 7.1 nM | 
24 | Oc1ccc2c(c1)[C@@]13CCCC[C@@]1(O)[C@@H](C2)N(CC1CCC1)CC3 [BUTORPHANOL] |  |  |  | 2.9 nM |  |  |  | 
25 | C=CCN1CC[C@]23c4c5ccc(C(N)=O)c4O[C@@H]2[C@@H](O)C=C[C@H]3[C@H]1C5 |  | > 10000 nM | 100 nM |  |  | 0.2 | 18 nM | 
26 | CCC12CCN(CC3CC3)C(C(=O)c3ccc(C(N)=O)cc31)C2C (stereo not drawn) | 9.8 nM |  |  |  |  |  |  | Ratio Ki [12]: 14; Ki [1]: 1.2 nM
27 | C[C@@H]1[C@@H]2Cc3ccc(C(N)=O)cc3[C@@]1(C)CCN2C[C@@H]1CCCO1 | 2 nM |  |  | 30 nM |  |  |  | Ki [8]: 0.089 nM; Ki [1]: 0.052 nM
28 | C[C@H]1[C@@H]2Cc3ccc(O)cc3[C@]1(C)CCN2C [METAZOCINE] |  | 140 nM | 9.9 nM | 120 nM | 14 | 0.4 | 3.8 nM | EC50 [5]: 40 nM
